From ChEMBL document CHEMBL3580637, “Selective Inhibition of Bacterial Topoisomerase I by alkynyl-bisbenzimidazoles” (Medchemcomm, 2014)
Converted amounts (≈) assume the structure as drawn. The source made the active and inactive calls. The calls are words filed in the database; no cut-off is given here.

Tests used:
[1] = Inhibition of Escherichia coli DNA topoisomerase-1 using supercoiled pBAD-GFPuv plasmid DNA as substrate assessed as prevention of supercoiled DNA template from relaxation after 15 mins by agarose gel electrophoresis
DNA topoisomerase 1 = target: T1, DNA topoisomerase 1 (Homo sapiens, UniProt P11387); assay: Inhibition of human DNA topoisomerase-1 using supercoiled pBAD-GFPuv plasmid DNA as substrate assessed as prevention of supercoiled DNA template from relaxation after 30 mins by agarose gel electrophoresis
T1 sequence (P11387 whole entry): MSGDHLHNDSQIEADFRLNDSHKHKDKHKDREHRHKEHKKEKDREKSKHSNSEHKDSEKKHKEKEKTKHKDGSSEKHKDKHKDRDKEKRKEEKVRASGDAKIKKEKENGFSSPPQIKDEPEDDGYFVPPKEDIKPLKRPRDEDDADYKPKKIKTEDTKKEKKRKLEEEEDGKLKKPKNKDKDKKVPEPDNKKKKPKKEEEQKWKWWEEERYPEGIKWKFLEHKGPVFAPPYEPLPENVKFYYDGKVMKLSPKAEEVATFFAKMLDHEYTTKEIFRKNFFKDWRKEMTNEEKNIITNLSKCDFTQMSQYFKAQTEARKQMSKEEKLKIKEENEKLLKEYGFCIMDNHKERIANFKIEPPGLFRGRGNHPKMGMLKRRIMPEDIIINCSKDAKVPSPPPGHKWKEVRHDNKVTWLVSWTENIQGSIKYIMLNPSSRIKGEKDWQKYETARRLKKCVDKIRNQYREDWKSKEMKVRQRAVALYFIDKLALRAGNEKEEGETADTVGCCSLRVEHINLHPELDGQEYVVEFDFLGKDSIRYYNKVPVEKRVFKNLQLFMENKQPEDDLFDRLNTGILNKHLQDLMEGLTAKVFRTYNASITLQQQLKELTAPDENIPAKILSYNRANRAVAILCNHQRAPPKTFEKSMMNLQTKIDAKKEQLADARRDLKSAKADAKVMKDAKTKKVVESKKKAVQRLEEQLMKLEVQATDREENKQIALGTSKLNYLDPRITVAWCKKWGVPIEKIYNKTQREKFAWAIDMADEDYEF
Procedure, shortened: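 Compound at 5–50 µM final; 30 min at 37 °C, phenol stop. Read on 1% agarose/TAE gel with ethidium stain. IC50 = concentration at 50% (−) supercoiled DNA by densitometry; mean of ≥3 determinations.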

[2] = Binding affinity to dA60.dT60 DNA (unknown origin) assessed as change in melting temperature at 10 uM by UV-Vis spectrophotometric analysis
Procedure, shortened: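 Preformed dA60·dT60 duplex (equimolar strands heated 95 °C 15 min in 10 mM sodium cacodylate, 0.1 mM EDTA, 100 mM NaCl, pH 7.0, slowly cooled) at 1 µM duplex with 10 µM ligand (diluted from DMSO stock). Absorbance melting in 1 cm quartz cells, heating 0.2 °C/min, data every 1.0 °C; Tm shift versus ligand-free duplex.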

DU-145 = assay: Cytotoxicity against human DU145 cells after 48 hrs by sulforhodamine B assay; assay type: cell-based; conditions: DU-145, 48 h
Procedure, shortened: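 DU145 cells were seeded and allowed 24 h to resume growth at 37 °C, 5% CO2. They were treated in triplicate at final 20, 10, 5, 2.5, 1.25, 0.625 and 0.0625 µM for 48 h, alongside untreated and media-only wells. Cells were fixed with cold TCA (16% final) and stained with sulforhodamine B in 1% acetic acid. Bound dye was solubilized in 10 mM Tris base and read at 560 nm to give IC50.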

Staphylococcus aureus [3] = assay: Antibacterial activity against Staphylococcus aureus ATCC 29213 after 24 hrs by microbroth dilution method; assay type: functional; conditions: ATCC 29213, 24 h
Procedure, shortened: (§1)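 Organisms were grown to log phase in Mueller-Hinton broth at 37 °C with shaking. They were pelleted, resuspended in 0.85% saline to OD625 0.1, and dispensed at a final 5×10^5 CFU/mL per CLSI microbroth dilution. Plates were run in triplicate and incubated 24 h at 37 °C, then OD625 was read. MIC was the lowest concentration giving complete growth inhibition versus untreated controls.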

Staphylococcus aureus [4] = assay: Antibacterial activity against Staphylococcus aureus ATCC 33591 after 24 hrs by microbroth dilution method; assay type: functional; conditions: ATCC 33591, 24 h; procedure, shortened: as §1
Escherichia coli [5] = assay: Antibacterial activity against Escherichia coli ATCC 25922 after 24 hrs by microbroth dilution method; assay type: functional; conditions: ATCC 25922, 24 h; procedure, shortened: as §1
Enterococcus faecalis = assay: Antibacterial activity against Enterococcus faecalis ATCC 29212 after 24 hrs by microbroth dilution method; assay type: functional; conditions: ATCC 29212, 24 h; procedure, shortened: as §1
[6] = target: T2, DNA topoisomerase 1 (Homo sapiens) (UniProt P11387); assay: Inhibition of human DNA topoisomerase-1 using supercoiled pBAD-GFPuv plasmid DNA as substrate assessed as prevention of supercoiled DNA template from relaxation at 50 uM after 30 mins by agarose gel electrophoresis relative to control
T2 sequence (whole entry): T1 sequence (P11387 whole entry)
Procedure, shortened: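 Human topoisomerase I (2 units) was incubated with 250 ng supercoiled pBAD-GFPuv in 20 mM Tris-HCl pH 7.9, 50 mM KAc, 10 mM Mg(Ac)2, 1 mM DTT and 1 µg/ml BSA, with compound at 10 or 50 µM, for 30 min at 37 °C. After a phenol stop, DNA was resolved on 1% agarose without chloroquine beside a relaxed plasmid marker and stained with ethidium bromide.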

[7] = target: T3, DNA gyrase (Escherichia coli) (UniProt P0AES6+P0AES4); assay: Inhibition of Escherichia coli DNA gyrase using relaxed pBAD-GFPuv plasmid DNA as substrate at 1 to 50 uM after 30 mins by agarose gel electrophoresis; assay type: protein-complex assay
Calf thymus DNA = assay: Binding affinity to calf thymus DNA assessed as change in melting temperature relative to control; assay type: nucleic-acid assay; conditions: Bos taurus
Pseudomonas aeruginosa = assay: Antibacterial activity against Pseudomonas aeruginosa ATCC 27853 after 24 hrs by microbroth dilution method; assay type: functional; conditions: ATCC 27853, 24 h; procedure, shortened: as §1
Escherichia coli [8] = assay: Antibacterial activity against Escherichia coli K-12 after 24 hrs by microbroth dilution method; assay type: functional; conditions: K-12, 24 h; procedure, shortened: as §1
[9] = Inhibition of Escherichia coli DNA topoisomerase-1 using supercoiled pBAD/Thio plasmid DNA as substrate assessed as prevention of supercoiled DNA from relaxation after 30 mins by agarose gel electrophoresis
[10] = target: DNA topoisomerase 2-alpha (Homo sapiens, UniProt P11388); assay: Inhibition of human DNA topoisomerase-2 using supercoiled pBAD-GFPuv plasmid DNA as substrate assessed as prevention of supercoiled DNA template from relaxation after 30 mins by agarose gel electrophoresis
Chain of DNA topoisomerase 2-alpha (P11388 whole entry): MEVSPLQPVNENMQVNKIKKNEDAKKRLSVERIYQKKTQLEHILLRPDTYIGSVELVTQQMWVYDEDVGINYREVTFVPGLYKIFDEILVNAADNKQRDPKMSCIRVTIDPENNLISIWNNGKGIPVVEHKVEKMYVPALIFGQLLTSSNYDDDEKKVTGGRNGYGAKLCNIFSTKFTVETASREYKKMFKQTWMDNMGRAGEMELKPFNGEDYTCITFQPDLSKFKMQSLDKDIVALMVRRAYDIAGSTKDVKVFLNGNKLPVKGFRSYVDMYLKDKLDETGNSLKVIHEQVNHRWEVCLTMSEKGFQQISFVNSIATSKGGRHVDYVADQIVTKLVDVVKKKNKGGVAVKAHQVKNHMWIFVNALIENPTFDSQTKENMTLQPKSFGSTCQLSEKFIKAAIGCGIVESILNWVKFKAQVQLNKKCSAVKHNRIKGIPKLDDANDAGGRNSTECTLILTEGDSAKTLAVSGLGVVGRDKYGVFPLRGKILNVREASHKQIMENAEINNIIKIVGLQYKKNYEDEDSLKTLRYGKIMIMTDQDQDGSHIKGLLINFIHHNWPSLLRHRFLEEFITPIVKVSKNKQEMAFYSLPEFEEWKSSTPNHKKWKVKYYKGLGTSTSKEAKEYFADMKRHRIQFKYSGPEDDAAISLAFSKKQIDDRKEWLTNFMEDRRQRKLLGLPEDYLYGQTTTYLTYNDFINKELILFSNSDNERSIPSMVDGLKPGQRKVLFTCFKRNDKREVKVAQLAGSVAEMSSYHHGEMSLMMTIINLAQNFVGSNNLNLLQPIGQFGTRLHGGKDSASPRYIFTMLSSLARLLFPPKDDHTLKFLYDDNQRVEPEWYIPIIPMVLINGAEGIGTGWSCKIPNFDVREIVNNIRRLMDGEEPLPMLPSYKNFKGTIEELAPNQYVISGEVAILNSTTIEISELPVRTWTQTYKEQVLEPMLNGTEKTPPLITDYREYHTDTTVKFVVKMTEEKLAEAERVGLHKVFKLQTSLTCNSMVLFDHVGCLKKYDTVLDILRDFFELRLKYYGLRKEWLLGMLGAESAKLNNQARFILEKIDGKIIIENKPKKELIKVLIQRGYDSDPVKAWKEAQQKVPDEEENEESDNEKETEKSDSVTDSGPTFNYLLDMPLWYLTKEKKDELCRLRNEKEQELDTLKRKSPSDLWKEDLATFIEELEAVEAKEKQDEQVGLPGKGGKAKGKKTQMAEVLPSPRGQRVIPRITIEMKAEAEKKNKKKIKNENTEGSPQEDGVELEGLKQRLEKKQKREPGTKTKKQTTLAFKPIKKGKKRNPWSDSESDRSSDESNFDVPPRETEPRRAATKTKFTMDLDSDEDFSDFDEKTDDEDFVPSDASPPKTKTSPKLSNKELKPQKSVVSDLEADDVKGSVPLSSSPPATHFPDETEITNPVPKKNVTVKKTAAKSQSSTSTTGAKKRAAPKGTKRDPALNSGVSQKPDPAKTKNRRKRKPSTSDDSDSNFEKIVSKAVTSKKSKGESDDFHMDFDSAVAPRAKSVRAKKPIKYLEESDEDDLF
Procedure, shortened: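 Compound at 5–50 µM final; 30 min at 37 °C, phenol stop. Read on 1% agarose/TAE gel with ethidium stain. IC50 = concentration at 50% (−) supercoiled DNA by band intensity; mean of ≥3 determinations.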

[11] = target: T3, DNA gyrase (Escherichia coli); assay: Inhibition of Escherichia coli DNA gyrase using relaxed pBAD-GFPuv plasmid DNA as substrate at 1 to 10 uM after 30 mins by agarose gel electrophoresis; assay type: protein-complex assay

CCOc1ccc(-c2nc3cc(-c4nc5cc(N6CCN(C)CC6)ccc5[nH]4)ccc3[nH]2)cc1
IC50 [1]: 29.8 µM | IC50 (DNA topoisomerase 1): > 50 µM | ΔTm [2]: 24.1 °C | IC50 (DU-145): 4.25 µM | MIC (Staphylococcus aureus [3]): 2 µg/mL (≈ 4.42 µM) | MIC (Staphylococcus aureus [4]): 2 µg/mL (≈ 4.42 µM) | MIC (Escherichia coli [5]): 8 µg/mL (≈ 17.7 µM) | MIC (Enterococcus faecalis): 16 µg/mL (≈ 35.4 µM)

C#CCOCCCCOc1ccc(-c2nc3ccc(-c4nc5ccc(N6CCN(C)CC6)cc5[nH]4)cc3[nH]2)cc1
IC50 [1]: 6.63 µM | inhibition [6]: 5% | inhibition [7]: inactive | ΔTm [2]: 23.4 °C | ΔTm (Calf thymus DNA): 1 °C | MIC (Staphylococcus aureus [3]): 2 µg/mL (≈ 3.74 µM) | MIC (Staphylococcus aureus [4]): 2 µg/mL (≈ 3.74 µM) | MIC (Escherichia coli [5]): 8 µg/mL (≈ 15 µM) | MIC (Pseudomonas aeruginosa): 16 µg/mL (≈ 29.9 µM) | MIC (Escherichia coli [8]): 8 µg/mL (≈ 15 µM)

COc1ccc(-c2nc3cc(-c4nc5cc(N6CCN(C)CC6)ccc5[nH]4)ccc3[nH]2)cc1OC
IC50 [9]: 3.8 µM

CN1CCN(c2ccc3[nH]c(-c4ccc5[nH]c(-c6ccc(O)cc6)nc5c4)nc3c2)CC1 [HOECHST 33258]
IC50 [1]: 19.5 µM | IC50 (DNA topoisomerase 1): 22.9 µM | IC50 [10]: 28.9 µM | inhibition [7]: inactive | ΔTm [2]: 24.6 °C | MIC (Staphylococcus aureus [3]): ≥ 32 µg/mL | MIC (Staphylococcus aureus [4]): 16 µg/mL (≈ 37.7 µM) | MIC (Enterococcus faecalis): 16 µg/mL (≈ 37.7 µM)

C#CCCCCCCCCCOc1ccc(-c2nc3ccc(-c4nc5ccc(N6CCN(C)CC6)cc5[nH]4)cc3[nH]2)cc1
IC50 [1]: 2.47 µM | inhibition [6]: 5% | inhibition [7]: inactive | ΔTm [2]: 8 °C | ΔTm (Calf thymus DNA): 1 °C | IC50 (DU-145): > 10 µM | MIC (Escherichia coli [8]): 8 µg/mL (≈ 13.9 µM) | MIC (Enterococcus faecalis): 16 µg/mL (≈ 27.8 µM)

C#CCCCCOc1ccc(-c2nc3ccc(-c4nc5ccc(N6CCN(C)CC6)cc5[nH]4)cc3[nH]2)cc1
IC50 [1]: 4.57 µM | inhibition [6]: 5% | inhibition [7]: inactive | ΔTm [2]: 20.9 °C | ΔTm (Calf thymus DNA): 1 °C | IC50 (DU-145): 2.12 µM | MIC (Staphylococcus aureus [3]): 2 µg/mL (≈ 3.96 µM) | MIC (Staphylococcus aureus [4]): 2 µg/mL (≈ 3.96 µM) | MIC (Escherichia coli [5]): 8 µg/mL (≈ 15.9 µM) | MIC (Pseudomonas aeruginosa): 16 µg/mL (≈ 31.7 µM) | MIC (Escherichia coli [8]): 8 µg/mL (≈ 15.9 µM) | MIC (Enterococcus faecalis): 4 µg/mL (≈ 7.93 µM)

C#CCOc1ccc(-c2nc3ccc(-c4nc5ccc(N6CCN(C)CC6)cc5[nH]4)cc3[nH]2)cc1
IC50 [1]: 5.5 µM | inhibition [6]: 70% | inhibition [11]: inactive | ΔTm [2]: 22.9 °C | ΔTm (Calf thymus DNA): 1 °C | MIC (Staphylococcus aureus [3]): 2 µg/mL (≈ 4.32 µM) | MIC (Staphylococcus aureus [4]): 2 µg/mL (≈ 4.32 µM) | MIC (Escherichia coli [5]): 8 µg/mL (≈ 17.3 µM) | MIC (Escherichia coli [8]): 8 µg/mL (≈ 17.3 µM) | MIC (Enterococcus faecalis): 16 µg/mL (≈ 34.6 µM)
